According to ChEMBL document CHEMBL4602702, “Red-Emitting Dibenzodiazepinone Derivatives as Fluorescent Dualsteric Probes for the Muscarinic Acetylcholine M2 Receptor” (J Med Chem, 2020):
One block for each molecule: values may come before it.

Columns and labels:
[1] = target: T1, Muscarinic acetylcholine receptor M2 (Homo sapiens) (UniProt P08172); test: Displacement of [3h]-NMS from human muscarinic M2 receptor expressed in CHO cells by radioligand binding assay; format: cell-based
T1 sequence (whole entry): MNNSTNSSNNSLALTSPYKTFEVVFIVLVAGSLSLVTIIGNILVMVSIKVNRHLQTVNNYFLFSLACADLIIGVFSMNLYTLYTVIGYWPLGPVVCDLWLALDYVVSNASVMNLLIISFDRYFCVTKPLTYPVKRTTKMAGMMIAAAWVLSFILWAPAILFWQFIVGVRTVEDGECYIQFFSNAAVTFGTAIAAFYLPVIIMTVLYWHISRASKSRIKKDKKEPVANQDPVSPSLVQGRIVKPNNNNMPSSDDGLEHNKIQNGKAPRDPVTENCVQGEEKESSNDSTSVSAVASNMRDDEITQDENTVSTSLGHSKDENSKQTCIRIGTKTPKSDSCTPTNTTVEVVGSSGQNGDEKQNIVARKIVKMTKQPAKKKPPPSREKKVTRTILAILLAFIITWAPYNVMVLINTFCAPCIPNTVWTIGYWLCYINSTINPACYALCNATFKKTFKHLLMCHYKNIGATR

[2] = target: T2, Muscarinic acetylcholine receptor M1 (Homo sapiens) (UniProt P11229); test: Displacement of [3H]-NMS from human muscarinic M1 receptor expressed in CHO cells by scintillation counting method; format: cell-based
T2 sequence (whole entry): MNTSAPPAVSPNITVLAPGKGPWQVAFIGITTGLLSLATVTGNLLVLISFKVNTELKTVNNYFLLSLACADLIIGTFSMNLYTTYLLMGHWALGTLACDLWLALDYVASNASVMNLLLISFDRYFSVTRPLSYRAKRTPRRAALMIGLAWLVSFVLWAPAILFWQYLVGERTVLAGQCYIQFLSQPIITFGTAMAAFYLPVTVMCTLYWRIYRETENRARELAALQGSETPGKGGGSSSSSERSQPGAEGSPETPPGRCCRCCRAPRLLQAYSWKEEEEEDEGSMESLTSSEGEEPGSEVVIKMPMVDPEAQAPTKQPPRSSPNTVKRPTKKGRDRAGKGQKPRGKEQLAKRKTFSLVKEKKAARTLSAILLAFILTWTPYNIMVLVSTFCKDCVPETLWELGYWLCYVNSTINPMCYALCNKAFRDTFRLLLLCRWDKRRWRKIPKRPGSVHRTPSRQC

[3] = target: T3, Muscarinic acetylcholine receptor M1 (Homo sapiens, UniProt P11229); test: Displacement of [3H]-QNB from truncated EGFP-fused human muscarinic M1 receptor expressed in HEK293 cells by […]; format: cell-based
T3 sequence (P11229 whole entry): T2 sequence (whole entry)

[4] = target: T4, Muscarinic acetylcholine receptor M2 (Homo sapiens, UniProt P08172); test: Displacement of 4-(2-((1E,3E)-5-((E)-3,3-Dimethyl-1-(6-oxo-6-((2-(4-(4-(1-(2-oxo-2-(11-oxo-10,11-dihydro-5H-dibenzo[b,e][1,4]diazepin-5-yl)ethyl)piperidin-4-yl)butyl)piperazin-1-yl)ethyl)amino)hexyl)-5-sulfoindolin-2-ylidene)penta-1,3-dien-1-yl)-3,3-dimethyl-3H-indol-1-ium-1-yl)butane-1-sulfonate Bis(hydrotrifluoroacetate) fluorescent tracer from human muscarinic M2 receptor expressed in […] cells measured after 60 mins by Hoechst H33342 dye based confocal plate reader assay; format: cell-based
T4 sequence (P08172 whole entry): T1 sequence (whole entry)

[5] = target: T4, Muscarinic acetylcholine receptor M2; test: Displacement of 4-(2-((1E,3E)-5-((E)-1-(6-((3,5-Bis((2-(3-(1-(4-(1-(2-oxo-2-(11-oxo-10,11-dihydro-5H-dibenzo[b,e][1,4]diazepin-5-yl)ethyl)piperidin-4-yl)butyl)-1H-imidazol-4-yl)propanamido)ethyl)carbamoyl)benzyl)amino)-6-oxohexyl)-3,3-dimethyl-5-sulfoindolin-2-ylidene)penta-1,3-dien-1-yl)-3,3-dimethyl-3H-indol-1-ium-1-yl)butane-1-sulfonate Tris(hydrotrifluoroacetate) fluorescent tracer from human muscarinic M2 receptor expressed in […] cells measured after 60 mins by Hoechst H33342 dye based confocal plate reader assay; format: cell-based
[6] = target: T4, Muscarinic acetylcholine receptor M2; test: Displacement of 4-(2-((1E,3E)-5-((E)-3,3-Dimethyl-1-(6-oxo-6-((2-(3-(1-(4-(1-(2-oxo-2-(11-oxo-10,11-dihydro-5H-dibenzo[b,e][1,4]diazepin-5-yl)ethyl)piperidin-4-yl)butyl)-1H-imidazol-4-yl)propanamido)ethyl)-amino)hexyl)-5-sulfoindolin-2-ylidene)penta-1,3-dien-1-yl)-3,3-dimethyl-3H-indol-1-ium-1-yl)butane-1-sulfonateHydrotrifluoroacetate fluorescent tracer from human muscarinic M2 receptor expressed in […] cells measured after 60 mins by Hoechst H33342 dye based confocal plate reader assay; format: cell-based
[7] = target: Muscarinic acetylcholine receptor M2 (Homo sapiens) (UniProt P08172); test: Displacement of [3H]-UR-SK259 human muscarinic M2 receptor
[8] = target: T4, Muscarinic acetylcholine receptor M2; test: Displacement of 4-(2-((1E,3E)-5-((E)-3,3-Dimethyl-1-(6-oxo-6-((2-(3-(1-(4-(1-(2-oxo-2-(11-oxo-10,11-dihydro-5H-dibenzo[b,e][1,4]diazepin-5-yl)ethyl)piperidin-4-yl)butyl)-1H-imidazol-4-yl)propanamido)ethyl)-amino)hexyl)-5-sulfoindolin-2-ylidene)penta-1,3-dien-1-yl)-3,3-dimethyl-3H-indol-1-ium-1-yl)butane-1-sulfonateHydrotrifluoroacetate fluorescent tracer from human muscarinic M2 receptor expressed in CHO-K9 cells by competition binding assay; format: cell-based; details: read-out: pA2 (converted)
How it was run: (§1)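 High-content imaging competition binding at intact CHO-hM2R cells against fluorescent tracer at 10 nM. Separately, flow cytometry competition with the fluorescent tracer at 1 nM at live cells. Four-parameter logistic fits; mean ± SEM of at least two experiments in duplicate.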

[9] = target: T4, Muscarinic acetylcholine receptor M2; test: Displacement of 4-(2-((1E,3E)-5-((E)-3,3-Dimethyl-1-(6-oxo-6-((2-(4-(4-(1-(2-oxo-2-(11-oxo-10,11-dihydro-5H-dibenzo[b,e][1,4]diazepin-5-yl)ethyl)piperidin-4-yl)butyl)piperazin-1-yl)ethyl)amino)hexyl)-5-sulfoindolin-2-ylidene)penta-1,3-dien-1-yl)-3,3-dimethyl-3H-indol-1-ium-1-yl)butane-1-sulfonate Bis(hydrotrifluoroacetate) fluorescent tracer from human muscarinic M2 receptor expressed in CHO-K9 cells by FACSCalibur flow cytometry; format: cell-based
[10] = target: T4, Muscarinic acetylcholine receptor M2; test: Displacement of 4-(2-((1E,3E)-5-((E)-1-(6-((3,5-Bis((2-(3-(1-(4-(1-(2-oxo-2-(11-oxo-10,11-dihydro-5H-dibenzo[b,e][1,4]diazepin-5-yl)ethyl)piperidin-4-yl)butyl)-1H-imidazol-4-yl)propanamido)ethyl)carbamoyl)benzyl)amino)-6-oxohexyl)-3,3-dimethyl-5-sulfoindolin-2-ylidene)penta-1,3-dien-1-yl)-3,3-dimethyl-3H-indol-1-ium-1-yl)butane-1-sulfonate Tris(hydrotrifluoroacetate) fluorescent tracer from human muscarinic M2 receptor expressed in CHO-K9 cells by competition binding assay; format: cell-based; details: read-out: pA2 (converted); how it was run: as §1
[11] = target: T4, Muscarinic acetylcholine receptor M2; test: Displacement of 4-(2-((1E,3E)-5-((E)-3,3-Dimethyl-1-(6-oxo-6-((2-(4-(4-(1-(2-oxo-2-(11-oxo-10,11-dihydro-5H-dibenzo[b,e][1,4]diazepin-5-yl)ethyl)piperidin-4-yl)butyl)piperazin-1-yl)ethyl)amino)hexyl)-5-sulfoindolin-2-ylidene)penta-1,3-dien-1-yl)-3,3-dimethyl-3H-indol-1-ium-1-yl)butane-1-sulfonate Bis(hydrotrifluoroacetate) fluorescent tracer from human muscarinic M2 receptor expressed in CHO-K9 cells by competition binding assay; format: cell-based; details: read-out: pA2 (converted); how it was run: as §1

pK [1]: 10.3
pK [2]: 10.5
SMILES: Cc1scc2c1N(C(=O)CN1CCN(CCCCCCCCCCNC(=O)Cc3ccc4c(c3)C(C)(C)C3=C5C=C6C7=[N+](CCC6OC5CCN34)c3ccc(S(=O)(=O)[O-])cc3C7(C)C)CC1)c1ccccc1NC2=O (centres undefined)

Ki [3]: 8.91 nM
SMILES: O=C(CCC1=[N+]2C(=Cc3ccc(-c4cccs4)n3[B-]2(F)F)C=C1)NCCOCCOCCOCCOCCOCCOCCCN1CCN(CC(=O)N2c3ccccc3C(=O)Nc3cccnc32)CC1

SMILES: O=C1CCCN1CC#CCN1CCCC1 [OXOTREMORINE]
Ki [4]: 851 nM
Ki [5]: 1780 nM
Ki [6]: 1020 nM

Kd [7]: 0.813 nM
SMILES: CCC(=O)NCc1cc(C(=O)NCCN2CCC(N3CCC(n4c(=O)[nH]c5ccccc54)CC3)CC2)cc(C(=O)NCCN2CCN(CCCCC3CCN(CC(=O)N4c5ccccc5NC(=O)c5ccccc54)CC3)CC2)c1

SMILES: C[N+](C)(CCCCCC[N+](C)(C)CCCN1C(=O)c2ccccc2C1=O)CCCN1C(=O)c2ccccc2C1=O
Ki [4]: 1410 nM
Kb [8]: 457 nM
Ki [5]: 851 nM
Ki [9]: 407 nM
Ki [6]: 646 nM
Kb [10]: 200 nM
Kb [11]: 148 nM
